Assay results collected from several papers.
Compare with care: the assays were run in different laboratories.
CSNK1A1: Casein kinase I isoform alpha (CSNK1A1, Homo sapiens, UniProt P48729)
PLA2G6: 85/88 kDa calcium-independent phospholipase A2 (PLA2G6, Homo sapiens, UniProt O60733)
SLC22A12: Solute carrier family 22 member 12 (SLC22A12, Homo sapiens, UniProt Q96S37)
HDAC10: Polyamine deacetylase HDAC10 (HDAC10, Homo sapiens, UniProt Q969S8)

| SMILES | target | observed | action | technique | IC50 |
| --- | --- | --- | --- | --- | --- |
| Oc1ccn2nc(-c3ccc(F)cc3)c(-c3ccncc3)c2c1 | CSNK1A1 | enzyme activity | inhibitor | ADP detection | 0.84 µM |
| Oc1ccccc1-c1n[nH]cc1-c1ccnc2ccccc12 | CSNK1A1 | enzyme activity | inhibitor | ADP detection | 3.1 µM |
| O=CCCCCCCCC(=O)C(F)(F)F | PLA2G6 | enzyme activity | inhibitor | – | 41.2 µM |
| O=C(NS(=O)(=O)C1CC1)c1cc2ccccc2n1Cc1ccc(C2CC2)c2ccccc12 | SLC22A12 | transporter uptake | inhibitor | radiometric | 5.8 µM |
| COc1ccc2c(-c3ccncc3)c(-c3ccc(F)cc3)nn2c1 | CSNK1A1 | enzyme activity | inhibitor | ADP detection | 2.4 µM |
| Fc1ccc(Cc2[nH]nc(-c3ccccn3)c2-c2ccnc3ccccc23)cc1 | CSNK1A1 | enzyme activity | inhibitor | ADP detection | 11 µM |
| Cc1cc(N)c2ccccc2[n+]1CCCCCCCCCC[n+]1c(C)cc(N)c2ccccc21 | Solute carrier family 22 member 2 (SLC22A2, Homo sapiens, UniProt O15244) | transporter uptake | inhibitor | fluorescence | 0.0882 µM |
| CC(C)(C)c1ccn2nc(-c3ccc(F)cc3)c(-c3ccncc3)c2c1 | CSNK1A1 | enzyme activity | inhibitor | ADP detection | 8.7 µM |
| Cc1ncc(-c2cc3cc(-c4c(C)ccc(O)c4C)cnc3[nH]2)cn1 | Membrane-associated tyrosine- and threonine-specific cdc2-inhibitory kinase (PKMYT1, Homo sapiens, UniProt Q99640) | cell-free assay | – | TR-FRET | 0.019 µM |
| O=C1CCC(c2ccc(OCC(=O)OCCCCc3cn(CCCCCCN4CCc5c(c6ccccc6n5Cc5ccc(C(=O)NO)cc5)C4)nn3)cc2)C(=O)N1 (stereo not shown) | HDAC10 | enzyme activity | inhibitor | fluorescence | 0.015 µM |
| Fc1ccc(-c2nn3cccc(F)c3c2-c2ccncc2)cc1 | CSNK1A1 | enzyme activity | inhibitor | ADP detection | 5.5 µM |
| O=C(CCCCCCCCO)C(F)(F)F | PLA2G6 | enzyme activity | inhibitor | – | 12.7 µM |
| COc1ccc(N(Cc2csc(-c3ccc(C)cc3)n2)C(=O)CCCCCC(=O)NO)cc1 | Histone deacetylase 7 (HDAC7, Homo sapiens, UniProt Q8WUI4) | enzyme activity | inhibitor | – | > 10 µM |
| COc1c(Cl)cccc1Nc1c(-c2ccncc2OC[C@@H]2COCCO2)[nH]c2c1C(=O)NCC2 | Epithelial discoidin domain-containing receptor 1 (DDR1, Homo sapiens, UniProt Q08345) | ligand displacement | – | TR-FRET | 0.11 µM |
| CC(C)(O)c1coc(S(=O)(=O)NC(=O)c2cc3ccccc3n2Cc2ccc(Br)c3ccccc23)c1 | SLC22A12 | transporter uptake | inhibitor | radiometric | 9.76 µM |
| CN1CCC(CNc2ccc3ncc(-c4cccc(OC(F)(F)F)c4)n3n2)CC1 | Beta-2 adrenergic receptor (ADRB2, Homo sapiens, UniProt P07550) | cAMP | antagonist | – | 8.31 µM |
| CCCS(=O)(=O)NC(=O)c1cc2ccccc2n1Cc1ccc(C2CC2)c2ccccc12 | SLC22A12 | transporter uptake | inhibitor | radiometric | 5.56 µM |
| c1ccc(-c2n[nH]cc2-c2ccncn2)nc1 | CSNK1A1 | enzyme activity | inhibitor | ADP detection | > 30 µM |
| O=C1CCC(N2C(=O)c3cccc(NCC(=O)OCCCCc4cn(CCCCCCN5CCc6c(c7ccccc7n6Cc6ccc(C(=O)NO)cc6)C5)nn4)c3C2=O)C(=O)N1 (stereo not shown) | HDAC10 | enzyme activity | inhibitor | fluorescence | 0.017 µM |
